According to ChEMBL document CHEMBL1154451, “Simple and efficient synthesis of novel glycosyl thiourea derivatives as potential antitumor agents” (Eur J Med Chem, 2008):

How the values were obtained:
Bel-7402 = experiment: Cytotoxicity against human Bel7402 cells after 48 hrs by MTT assay; assay type: functional, cell-based; details: Bel-7402, 48 h
Outline: (§1)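 Tumour cells seeded at 3–5 × 10⁴ cells/mL and cultured 24 h, then medium containing test compound at various concentrations added (plain medium for controls). Exposure 48 h, followed by MTT read-out with absorbance measured at 490 nm. EC50 values reported; compounds tested up to […].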

[1] = Cytotoxicity against human PG cells after 48 hrs by MTT assay; assay type: functional, cell-based; outline: as §1

Cc1cn([C@H]2C[C@H](N=[N+]=[N-])[C@@H](CO)O2)c(=O)[nH]c1=O [ZIDOVUDINE]
EC50 (Bel-7402): 4620 nM
EC50 [1]: 580 nM
